Active and inactive are the calls of the source. No cut-off for these calls is given here.
What was measured:
[1] = target: T1, Adrenergic receptor alpha-1 (Rattus norvegicus, UniProt P15823+P23944+P43140); experiment: Inhibition of [3H]WB-4101 binding to rat cortical Alpha-1 adrenergic receptor in vitro; type: protein assay
T1 sequence (P15823 whole entry): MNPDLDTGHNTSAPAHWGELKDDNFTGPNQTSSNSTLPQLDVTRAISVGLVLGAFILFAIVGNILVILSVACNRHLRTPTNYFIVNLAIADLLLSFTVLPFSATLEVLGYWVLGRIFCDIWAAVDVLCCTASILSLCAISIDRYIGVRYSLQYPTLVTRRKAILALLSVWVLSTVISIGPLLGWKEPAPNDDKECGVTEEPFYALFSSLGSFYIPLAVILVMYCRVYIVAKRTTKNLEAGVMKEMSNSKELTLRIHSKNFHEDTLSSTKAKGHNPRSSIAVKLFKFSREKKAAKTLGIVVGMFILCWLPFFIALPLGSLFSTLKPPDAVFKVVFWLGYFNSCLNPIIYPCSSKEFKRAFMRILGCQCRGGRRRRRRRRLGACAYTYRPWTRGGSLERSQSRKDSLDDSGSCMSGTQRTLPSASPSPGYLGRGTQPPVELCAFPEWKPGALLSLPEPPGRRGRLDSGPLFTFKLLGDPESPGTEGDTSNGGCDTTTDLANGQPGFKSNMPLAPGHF
T1 sequence (P23944 whole entry): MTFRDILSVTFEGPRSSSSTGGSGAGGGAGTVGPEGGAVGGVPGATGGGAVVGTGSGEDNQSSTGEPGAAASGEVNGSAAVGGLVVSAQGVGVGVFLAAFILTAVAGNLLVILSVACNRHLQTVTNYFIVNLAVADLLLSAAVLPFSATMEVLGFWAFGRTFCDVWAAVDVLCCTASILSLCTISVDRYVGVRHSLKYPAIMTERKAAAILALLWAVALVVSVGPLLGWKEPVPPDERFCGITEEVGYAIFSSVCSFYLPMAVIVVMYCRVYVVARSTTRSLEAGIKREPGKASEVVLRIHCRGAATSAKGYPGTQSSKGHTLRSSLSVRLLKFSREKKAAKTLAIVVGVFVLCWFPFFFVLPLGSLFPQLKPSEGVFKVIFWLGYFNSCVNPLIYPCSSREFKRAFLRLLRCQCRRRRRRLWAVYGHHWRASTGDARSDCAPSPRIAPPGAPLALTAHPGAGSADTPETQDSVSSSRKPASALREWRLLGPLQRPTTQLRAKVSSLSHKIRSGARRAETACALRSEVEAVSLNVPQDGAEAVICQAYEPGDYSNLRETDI
T1 sequence (P43140 whole entry): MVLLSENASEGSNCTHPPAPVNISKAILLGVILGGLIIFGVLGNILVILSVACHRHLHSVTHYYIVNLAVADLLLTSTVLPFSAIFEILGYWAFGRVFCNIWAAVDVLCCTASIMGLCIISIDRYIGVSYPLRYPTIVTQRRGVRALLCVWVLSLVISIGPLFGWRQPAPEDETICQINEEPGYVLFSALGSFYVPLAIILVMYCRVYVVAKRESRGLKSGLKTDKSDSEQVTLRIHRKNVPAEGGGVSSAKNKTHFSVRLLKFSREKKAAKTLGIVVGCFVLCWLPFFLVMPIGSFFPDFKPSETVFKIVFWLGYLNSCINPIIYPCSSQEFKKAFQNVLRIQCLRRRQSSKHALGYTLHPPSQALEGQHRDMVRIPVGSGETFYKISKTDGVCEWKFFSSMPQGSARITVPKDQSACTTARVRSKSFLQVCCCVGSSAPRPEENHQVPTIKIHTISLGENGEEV
Method in brief: (§1)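 Competition binding against tritiated radioligand. Test drug was run at five concentrations in a single experiment, and IC50 (nM) was derived from displacement.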

[2] = target: T2, Sigma non-opioid intracellular receptor 1 (Rattus norvegicus, UniProt Q9R0C9); experiment: Displacement of (+)-[3H]-3-PPP from rat cortical sigma site; method in brief: as §1
T2 sequence (Q9R0C9 whole entry): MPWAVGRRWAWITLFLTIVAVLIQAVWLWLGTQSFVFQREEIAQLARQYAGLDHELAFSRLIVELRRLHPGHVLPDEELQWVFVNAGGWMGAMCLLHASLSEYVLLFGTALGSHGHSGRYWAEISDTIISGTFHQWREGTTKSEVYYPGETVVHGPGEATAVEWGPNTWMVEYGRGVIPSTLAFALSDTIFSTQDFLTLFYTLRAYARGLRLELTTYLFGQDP

[3] = organism: Rattus norvegicus; experiment: Effective peroral dose for inhibition of conditioned avoidance response in rats; type: functional; conditions: po
[4] = target: T3, D(2) dopamine receptor (Rattus norvegicus, UniProt P61169); experiment: In vitro inhibitory against radioligand [3H]spiperone binding to rat striatal Dopamine receptor D2; method in brief: as §1
T3 sequence (P61169 whole entry): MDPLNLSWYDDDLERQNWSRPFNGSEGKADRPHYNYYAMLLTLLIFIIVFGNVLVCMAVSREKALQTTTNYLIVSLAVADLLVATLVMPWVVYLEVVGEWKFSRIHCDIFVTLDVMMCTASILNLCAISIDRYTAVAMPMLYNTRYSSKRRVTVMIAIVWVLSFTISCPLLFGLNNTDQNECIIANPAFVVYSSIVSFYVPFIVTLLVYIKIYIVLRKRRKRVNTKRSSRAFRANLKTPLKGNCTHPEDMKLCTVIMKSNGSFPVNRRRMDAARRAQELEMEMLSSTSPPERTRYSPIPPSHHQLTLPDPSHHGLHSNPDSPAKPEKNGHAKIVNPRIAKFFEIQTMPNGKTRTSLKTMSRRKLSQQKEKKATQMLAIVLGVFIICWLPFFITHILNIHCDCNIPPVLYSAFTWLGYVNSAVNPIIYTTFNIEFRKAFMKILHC

[5] = organism: Rattus norvegicus; experiment: Inhibition of apomorphine-induced stereotypy in rats via peroral route; type: functional; conditions: Rattus norvegicus, po; read-out: ED50
[6] = organism: Rattus norvegicus; experiment: Effective dose for inhibition of spontaneous motor activity in rats; type: functional
[7] = organism: Rattus norvegicus; experiment: Effective dose for ethanol potentiation in rats; type: functional
[8] = organism: Mus musculus; experiment: Effective dose for inhibition of norepinephrine induced lethality in mouse; type: functional
[9] = organism: Rattus norvegicus; experiment: Effective dose for motor incoordination in rats was determined by rotarod method; type: functional
[10] = test system: Rattus norvegicus; experiment: Effective dose for reversal of trifluoperazine-induced catalepsy in rats; I=Inactive (ED50 mg/Kg); type: functional, organism-based
[11] = organism: Mus musculus; experiment: Effective dose for inhibition of physostigmine induced lethality in mouse; type: functional
[12] = test system: Rattus norvegicus; experiment: Effective in vivo peroral dose against induction of catalepsy in rats; type: functional
[13] = target: T2, Sigma non-opioid intracellular receptor 1; experiment: Compound was tested in vitro for its ability to displace radioligand (+)-[3H]-3-PPP from rat cortical sigma receptor
[14] = test system: Rattus norvegicus; experiment: Effect of chronic administration at a peroral dose of 15 mg/Kg qd for 29 days on D2 receptor binding in rat striata; type: functional, organism-based
Method in brief: (§2)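 Rats dosed orally once daily for 29 days with vehicle or test drug. Striatal D2 receptor number (Bmax, fmol/mg protein) and affinity (KD, pM) were then measured. Values are mean ± SEM for the number of preparations, with significance versus vehicle by Student's t-test (p < 0.05).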

[15] = test system: Rattus norvegicus; experiment: Bmax (D2 receptor number) was determined after peroral administration of 15 mg/Kg in rats qd for 29 days; type: functional; method in brief: as §2
[16] = test system: Rattus norvegicus; experiment: Effect of chronic administration at a peroral dose of 30 mg/Kg qd for 29 days on D2 receptor binding in rat striata; type: functional, organism-based; method in brief: as §2
[17] = test system: Rattus norvegicus; experiment: Bmax (D2 receptor number) was determined after peroral administration of 30 mg/Kg in rats qd for 29 days; type: functional; method in brief: as §2
[18] = target: T1, Adrenergic receptor alpha-1; experiment: Inhibitory concentration against radioligand [3H]-WB- 4101 binding to rat cortical Alpha-1 adrenergic receptor; type: protein assay; method in brief: as §1
[19] = target: T3, D(2) dopamine receptor; experiment: Inhibitory concentration against radioligand [3H]spiperone binding to rat striatal Dopamine receptor D2
Method in brief: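 [3H]Spiperone displacement at the D2 receptor. Each value comes from a single experiment in which displacement of the tritiated ligand was measured at five concentrations of test drug, and an IC50 in nM was derived from that.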

[20] = Rattus norvegicus, po, read-out: ED50

OC(CCCN1CCN(c2ncccn2)CC1)(c1ccc(F)cc1)c1ccc(F)cc1
IC50 [1]: 0.4 µM
IC50 [2]: > 1 µM
ED50 [3]: 52.9 mg/kg
IC50 [4]: 0.2 µM
ED50 [5]: > 50 mg/kg

O=C(CCCN1CCN(c2ncc(Cl)cn2)CC1)c1ccc(F)cc1
IC50 [1]: 0.051 µM
ED50 [3]: > 100 mg/kg
IC50 [4]: 0.817 µM

CSc1nc(N2CCN(CCCC(=O)c3ccc(F)cc3)CC2)ncc1F
IC50 [1]: 0.095 µM
IC50 [2]: 0.12 µM
ED50 [3]: > 100 mg/kg
IC50 [4]: 0.396 µM
ED50 [5]: > 100 mg/kg

OC(CCCN1CCN(c2ncc(F)cn2)CC1)(c1ccc(F)cc1)c1ccc(F)cc1
IC50 [1]: 1.14 µM
ED50 [3]: > 100 mg/kg

CSc1ccc2c(c1)N(CCC1CCCCN1C)c1ccccc1S2 (configuration not stated) [THIORIDAZINE]
ED50 [6]: 33 mg/kg
ED50 [7]: 56 mg/kg
ED50 [8]: 2.2 mg/kg
IC50 [2]: 0.75 µM
ED50 [9]: 20 mg/kg
Activity [10]: inactive
ED50 [11]: 45 mg/kg
ED50 [5]: 280 mg/kg

O=C(CCCN1CCN(c2ncccn2)CC1)c1ccc(F)cc1
IC50 [1]: 0.006 µM
ED50 [12, 20]: > 100 mg/kg
IC50 [2]: 0.43 µM
ED50 [3]: 25.3 mg/kg
IC50 [4]: 0.679 µM
ED50 [5]: 21.6 mg/kg

CN1CCN(C2=Nc3cc(Cl)ccc3Nc3ccccc32)CC1 [CLOZAPINE]
ED50 [12, 20]: > 200 mg/kg
ED50 [8]: 3.5 mg/kg
ED50 [9]: 7.9 mg/kg
IC50 [13]: > 1 µM
Activity [10]: inactive
ED50 [11]: 5.4 mg/kg

COc1nc(N2CCN(CCCC(O)c3ccc(F)cc3)CC2)ncc1F (configuration not stated)
IC50 [1]: 0.18 µM
ED50 [12, 20]: 79.2 mg/kg
IC50 [2]: 0.024 µM
ED50 [3]: 40.8 mg/kg
IC50 [4]: 3.94 µM
ED50 [5]: 54 mg/kg

N#CC(CCCN1CCN(c2ncc(F)cn2)CC1)c1ccc(F)cc1 (configuration not stated)
IC50 [1]: 0.266 µM
ED50 [12, 20]: > 100 mg/kg
IC50 [2]: 0.19 µM
ED50 [3]: 19.8 mg/kg
IC50 [4]: 1.88 µM
ED50 [5]: > 100 mg/kg

OC(CCCN1CCN(c2ncc(F)cn2)CC1)c1ccc(F)cc1 (stereo in doubt; 16) [BMY-14802]
IC50 [1]: 0.52 µM
ED50 [6]: 87.3 mg/kg
ED50 [7]: 20.1 mg/kg
ED50 [12]: >100 mg/kg
ED50 [8]: > 100 mg/kg
ED50 [9]: 43.5 mg/kg
Kd [14]: 0.000121 µM
Bmax [15]: 233 fmol/mg protein
Kd [16]: 0.000101 µM
Bmax [17]: 212 fmol/mg protein
ED50 [11]: > 100 mg/kg
ED50 [5]: 33 mg/kg
IC50 [18]: 0.46 µM

Fc1ccc(/C=C(\CCN2CCN(c3ncc(F)cn3)CC2)c2ccc(F)cc2)cc1
IC50 [1]: 0.756 µM
IC50 [2]: > 1 µM
ED50 [3]: > 100 mg/kg
IC50 [4]: 8.8 µM

CSc1nc(N2CCN(CCCC(O)c3ccc(F)cc3)CC2)ncc1F (configuration not stated)
IC50 [1]: 0.305 µM
IC50 [2]: 0.026 µM
ED50 [3]: > 100 mg/kg
IC50 [4]: > 1 µM
ED50 [5]: > 100 mg/kg

O[C@H](CCCN1CCN(c2ncc(F)cn2)CC1)c1ccc(F)cc1
ED50 [12, 20]: 11.4 mg/kg
IC50 [19]: > 1 µM
ED50 [5]: 44 mg/kg
IC50 [18]: 0.61 µM

NC(CCCN1CCN(c2ncc(F)cn2)CC1)c1ccc(F)cc1 (configuration not stated)
IC50 [1]: 0.446 µM
IC50 [2]: ~1 µM
ED50 [3]: > 100 mg/kg
IC50 [4]: > 1 µM

O=C(CCCN1CCN(c2ncc(F)cn2)CC1)c1ccc(F)cc1
IC50 [1]: 0.029 µM
ED50 [12, 20]: 144 mg/kg
IC50 [2]: 0.13 µM
ED50 [3]: 36.3 mg/kg
ED50 [5]: 58.9 mg/kg
